ChEMBL document CHEMBL1128512, “Keto/enol epoxy steroids as HIV-1 Tat inhibitors: structure-activity relationships and pharmacophore localization” (J Med Chem, 1995)

Key:
[1] = system: Human immunodeficiency virus 1; experiment: Inhibition of HIV replication in H9 cells.; assay type: functional, organism-based; settings: Human immunodeficiency virus 1, H9
Method in brief: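 H9 cells (RPMI 1640 + 10% IFCS) infected with HIV-1 IIIB at three virus concentrations (0.5 log10 dilutions; most dilute ~5-10 infectious units/well), seeded 2×10^4 cells/well. 3-5 compound concentrations, 0.5% DMSO final, quadruplicate, 5 days at 37 °C, 5% CO2; media and compound renewed day 3. Day-5 supernatant p24 ELISA; IC50 for ≥2 viral doses, 3-5 assays, mean of n.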

[2] = Therapeutic index, measured by whole cell assay.; settings: read-out: Therapeutic index
Method in brief: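 Ratio of cytotoxicity IC50 to HIV replication IC50 in H9 cells; cut-off of 3 counts as positive. Toxicity: uninfected H9 at 2×10^4 cells/well, 3-5 compound concentrations in quadruplicate, 5 days at 37 °C, 5% CO2, media and compound renewed day 3, viable cells counted by trypan blue exclusion. Antiviral IC50 from HIV-1 IIIB p24 ELISA at day 5.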

SW480 [3] = experiment: The compound was tested for inhibition of HIV-1 replication in SW480 cells using HIV tat assay; Not active at 37 mM; assay type: functional, cell-based, Homo sapiens
Method in brief: (§1)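 SW480 colon carcinoma cells at 70-80% confluence, calcium phosphate co-transfected with HIV-1 LTR-CAT (pBennCAT) plus pSV2tat, total DNA adjusted with salmon sperm DNA. Compound (from DMSO stock diluted 100-fold in DMEM + 10% IFCS) added 5 h post-transfection, duplicate wells, 48 h at 37 °C. CAT activity read with [14C]chloramphenicol, 2 h. Selectivity check against SV40-promoter CAT. IC50 from logit dose-response curves, 3-5 experiments, 95% confidence limits.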

SW480 [4] = experiment: The compound was tested for inhibition of HIV-1 replication in SW480 cells using HIV tat assay; Not active at 123 mM; assay type: functional, cell-based, Homo sapiens; method in brief: as §1
SW480 [5] = experiment: The compound was tested for inhibition of HIV-1 replication in SW480 cells using HIV tat assay; Not active at 100 mM; assay type: functional, cell-based, Homo sapiens; method in brief: as §1
SW480 [6] = experiment: The compound was tested for inhibition of HIV-1 replication in SW480 cells using HIV tat assay; Not active at 80 mM; assay type: functional, cell-based, Homo sapiens
SW480 [7] = experiment: The compound was tested for inhibition of HIV-1 replication in SW480 cells using HIV tat assay; Not active at […]; assay type: functional, cell-based, Homo sapiens
SW480 [8] = experiment: The compound was tested for inhibition of HIV-1 replication in SW480 cells using HIV tat assay; Not active; assay type: functional, cell-based, Homo sapiens
SW480 [9] = experiment: The compound was tested for inhibition of HIV-1 replication in SW480 cells using HIV tat assay; Not active at 90 mM; assay type: functional, cell-based, Homo sapiens
SW480 [10] = experiment: The compound was tested for inhibition of HIV-1 replication in SW480 cells using HIV tat assay; Not active at 32 mM; assay type: functional, cell-based, Homo sapiens; method in brief: as §1

Compound	IC50 [1] [nM]	selectivity ratio [2]	also measured
C[C@@]12CCCC[C@@]1(O)[C@@H](Cl)C(=O)C(C(N)=O)C2 (some centres not stated)	9300	2	
C[C@@]12CCCC[C@]13O[C@@H]3C(=O)C(C(N)=O)C2 (some centres not stated)	6400	4.1	
COc1ccc(NC(=O)C2CC(C)(C)C3OC3C2=O)cc1 (configuration not stated)	5200	1.2	
COc1ccc(NC(=O)C2CC(C)(C)C=CC2=O)cc1 (configuration not stated)			IC50 (SW480 [3]): Not Active
CC1(C)C=CC(=O)C(C(=O)Nc2ccccc2)C1 (configuration not stated)			IC50 (SW480 [4]): Not Active
C[C@@]12CCCCC1=CC(=O)C(C(=O)Nc1ccccc1)C2 (some centres not stated)			IC50 (SW480 [5]): Not Active
C[C@@]12CCCC[C@]13O[C@@H]3C(=O)C(C(=O)Nc1ccccc1)C2 (some centres not stated)	2100	3.8	
C[C@@]12CCCC[C@]13O[C@@H]3C(=O)C(C#N)C2 (some centres not stated)	11000	3	
CC1(C)CC(C(=O)Nc2c(Cl)cccc2Cl)C(=O)C2OC21 (configuration not stated)	2700	2.3	
COc1ccc(NC(=O)C2C[C@]3(C)CCCC[C@]34O[C@@H]4C2=O)cc1 (some centres not stated)	8500	1.3	
CC(=O)O[C@H]1CCC2C3CCC4=CC(=O)C(C(N)=O)C[C@]4(C)C3CC[C@@]21C (some centres not stated)			IC50 (SW480 [6]): Not Active
C[C@]12CCC3C(CC[C@@]45O[C@@H]4C(=O)C(S(C)(=O)=O)C[C@]35C)C1CC[C@@H]2O (some centres not stated)	1400	3.9	
COC(=O)C1C[C@]2(C)[C@H]3CC[C@]4(C)[C@@H](O)CC[C@H]4[C@@H]3CC[C@]23O[C@@H]3C1=O (some centres not stated)	2400	4.5	
C[C@]12CC[C@H]3[C@@H](CC[C@@]45O[C@@H]4C(=O)C(C(N)=O)C[C@]35C)[C@@H]1CC[C@@H]2O (some centres not stated)	1200	6.5	
CC(=O)O[C@H]1CC[C@H]2[C@@H]3CCC4CC(=O)C(C(N)=O)C[C@]4(C)[C@H]3CC[C@]12C (some centres not stated)			IC50 (SW480 [6]): Not Active
C[C@]12CC[C@H]3[C@@H](CC[C@@]45O[C@@H]4C(=O)C(S(=O)(=O)c4ccccc4)C[C@]35C)[C@@H]1CC[C@@H]2O (some centres not stated)	1600	2.6	
C[C@]12CC[C@H]3[C@@H](CC[C@]45O[C@H]4C(=O)CC[C@]35C)[C@@H]1CC[C@@H]2O			IC50 (SW480 [7]): Not Active

Compound	IC50 [1] [nM]	selectivity ratio [2]	also measured
COC(=O)C1C[C@]2(C)[C@H]3CC[C@]4(C)[C@@H](OC(C)=O)CC[C@H]4[C@@H]3CC[C@]23O[C@@H]3C1=O (some centres not stated)	1400	3.1	
CC(=O)O[C@H]1CC[C@H]2[C@@H]3CC[C@@]45O[C@@H]4C(=O)C(C(N)=O)C[C@]5(C)[C@H]3CC[C@]12C (some centres not stated)	2400	1.6	
CC(=O)O[C@H]1CC[C@H]2[C@@H]3CC[C@@]45O[C@@H]4[C@@H](O)[C@@H](C(N)=O)C[C@]5(C)[C@H]3CC[C@]12C			IC50 (SW480 [6]): Not Active
CC(=O)O[C@H]1CC[C@H]2[C@@H]3CC[C@@]45O[C@@H]4C(=O)C(S(C)(=O)=O)C[C@]5(C)[C@H]3CC[C@]12C (some centres not stated)	300	4.3	
C[C@]12CC[C@H]3[C@@H](CC[C@@]45O[C@@H]4[C@H](O)[C@H](C(N)=O)C[C@]35C)[C@@H]1CC[C@@H]2O			IC50 (SW480 [8]): Not Active
C[C@]12CC[C@H]3[C@@H](CCC4CC(=O)C(C(N)=O)C[C@@]43C)[C@@H]1CC[C@@H]2O (some centres not stated)			IC50 (SW480 [9]): Not Active
CC(=O)O[C@H]1CC[C@H]2[C@@H]3CC[C@@]45O[C@@H]4[C@H](O)[C@H](C(N)=O)C[C@]5(C)[C@H]3CC[C@]12C			IC50 (SW480 [6]): Not Active
C[C@]12CCCC[C@@]13O[C@H]3C(=O)C(C(N)=O)C2 (some centres not stated)	10300	2.6	
C[C@@]12CCCC[C@@]1(O)[C@@H](Cl)C(=O)C(C(=O)Nc1ccccc1)C2 (some centres not stated)	3300	1.9	
CC1(C)C=CC(=O)C(C(=O)Nc2c(Cl)cccc2Cl)C1 (configuration not stated)			IC50 (SW480 [10]): Not Active
C[C@]12CC(C(N)=O)C(=O)C=C1CCC1C2CC[C@@]2(C)C1CC[C@@H]2O (some centres not stated)			IC50 (SW480 [9]): Not Active
CC1(C)CC(C(=O)Nc2ccccc2)C(=O)C2OC21 (configuration not stated)	4300	1.4	
COc1ccc(NC(=O)C2C[C@]3(C)CCCC[C@@]3(O)[C@@H](Cl)C2=O)cc1 (some centres not stated)	3300	4.2	
C[C@]12CCCC[C@@]13O[C@H]3C(=O)C(C#N)C2 (some centres not stated)	25900	3.8	
COc1ccc(NC(=O)C2C[C@]3(C)CCCCC3CC2=O)cc1 (some centres not stated)			IC50 (SW480 [5]): Not Active
O=C1CN=C(c2ccc[nH]2)c2cc(Cl)ccc2N1	600		
